Measured values: PubChem BioAssay
The source made the active and inactive calls.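 Rule for the calls, unless noted: active = viability at or under a set limit in both replicates, limit being median viability minus 3 SD (cut at about 48% in these data, passing the limit was not always enough); inconclusive = at or under the limit in just one replicate; inactive = at or above the limit in both replicates.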

Legend:
[1] = SK-BR-3 cell growth inhibitors, pilot screen, 24 h, human (AID 572;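 active = viability at or below 10% of carrier control in both of two separate runs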;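 note: compound exposure lasted between 18 and 24 h rather than exactly 24 h; 100% = carrier-treated control wells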); conditions: SK-BR-3 viability, CellTiter-Glo luminescence, at 10 µM, stronger effect = lower value
[2] = HUVEC growth inhibition – cell-based, human, primary screen (AID 575;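 active = viability at or below 30% in both replicate assays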;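 note: 100% = median of untreated cell wells with 0.1% DMSO on each plate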); conditions: HUVEC proliferation, CellTiter-Glo luminescence, 72 h; at 10 µM; stronger effect = lower value
Summary of the method: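 Timing: 72 h treatment at 37 °C; material: HUVEC primary cells; technique: CellTiter-Glo luminescence measuring cellular ATP; controls: vehicle and MePR control wells; measure: percent of median DMSO-control luminescence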

[3] = growth inhibitors of H69AR lung tumor, primary screen, human, duplicate replicates (AID 580); conditions: H69AR lung tumor cells viability, ATP luminescence, 72 h; at 10 µM; stronger effect = lower value;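 note: 100% = mean luminescence of untreated wells and 0% = no signal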
[4] = reversal of MRP1-mediated doxorubicin resistance, pilot screen, H69AR cells, doxorubicin co-treatment (AID 601;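 active = viability loss from added drug above about 55%, and viability with drug at most 40%, in both replicates, limit read from the data, passing the limit was not always enough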); conditions: CellTiter-Glo, 72 h, at 10 µM; for differential viability (reversal): stronger effect = higher value
[5] = 384-well plate pilot, post-Golgi transport modulator project, inhibition of yeast transport mutant growth (AID 636; in the data active = inhibition above about 31%); conditions: absorbance 615 nm, about 18 h, stronger effect = higher value
[6] = growth suppression of yeast trafficking mutant, preliminary HTS, modulators of trafficking downstream of Golgi apparatus project, 1536-format plate, OD 615 nm (AID 637; in the data active = inhibition above about 30%); conditions: yeast transport mutant growth, absorbance 615 nm, 18 h; stronger effect = higher value
[7] = H69AR cells + 2 uM doxorubicin, measured here: viability with 2 uM doxorubicin, stronger effect = lower value
[8] = H69AR cells, compound alone cytotoxicity

| Structure (SMILES) | viability [1] | viability [2] | viability [3] | differential viability (reversal) ([4]; H69AR cells + 2 uM doxorubicin) | viability [4, 7] [%] | viability [4, 8] [%] | inhibition [5] | inhibition [6] |
| --- | --- | --- | --- | --- | --- | --- | --- | --- |
| Cc1occc1C(=O)Nc1nnc(C2CCCCC2)s1 | 109% (inactive) | 93.1% (inactive) | 93.7% (inactive) | 14.1% (inactive) | 79.6 | 93.7 | -2.74% (inactive) | 10.7% (inactive) |
| CCOC(=O)C1(c2ccccc2)NC(c2ccc(N(C)C)cc2)C2C(=O)N(C)C(=O)C21 (configuration not stated) | 82% (inactive) | 104% (inactive) | 94.4% (inactive) | 29.2% (inactive) | 65.2 | 94.4 | -8.11% (inactive) | -6.73% (inactive) |
| COc1ccc(COC(=O)c2n[nH]c3ccccc23)cc1F | 89% (inactive) | 85.2% (inactive) | 100% (inactive) | 8.74% (inactive) | 91.3 | 100 | -9.45% (inactive) | 3.82% (inactive) |
| CCCCc1ccc(NC(=O)N[C@H](C(=O)O)C(C)C)cc1 | 119% (inactive) | 82.6% (inactive) | 95% (inactive) | -0.205% (inactive) | 95.2 | 95 | -2.05% (inactive) | -5.32% (inactive) |
| C=CCn1c(=O)c2ccccc2n2c(SC(C)C(=O)Nc3nc(-c4ccccc4)cs3)nnc12 (configuration not stated) | 66% (inactive) | 65.7% (inactive) | 79.6% (inactive) | -2.34% (inactive) | 81.9 | 79.6 | 2.6% (inactive) | 5.41% (inactive) |
| COC(=O)c1[nH]c2ccc(C)cc2c1NC(=O)CN1CCC(C)CC1 | 101% (inactive) | 94.5% (inactive) | 92.5% (inactive) | -6.15% (inactive) | 98.6 | 92.5 | -4.27% (inactive) | -2.73% (inactive) |
| Cn1c(=O)n(CCC(=O)O)c2ccccc21 | 93% (inactive) | 111% (inactive) | 97.2% (inactive) | 13.1% (inactive) | 84.1 | 97.2 | -7.67% (inactive) | 5% (inactive) |
| COc1ccc(CCN2CC(O)=C(c3nc4ccccc4c(=O)[nH]3)C2=N)cc1OC | 105% (inactive) | 85.6% (inactive) | 80.8% (inactive) | -4.8% (inactive) | 85.6 | 80.8 | -1.95% (inactive) | 1.8% (inactive) |
| CCOC(=O)C1=C(C)NC(C)=C(C(=O)OC)C1c1cccc([N+](=O)[O-])c1 (configuration not stated) | 68% (inactive) | 58% (inactive) | 83% (inactive) | -14.7% (inactive) | 97.7 | 83 | 5.58% (inactive) | -1.17% (inactive) |
| O=C1c2ccccc2S(=O)(=O)N1Cc1nnc(-c2ccccc2Br)o1 | 88% (inactive) | 102% (inactive) | 95% (inactive) | 17% (inactive) | 78 | 95 | -5.62% (inactive) | 0.32% (inactive) |
| Cn1c2c(c(=O)n(C)c1=O)C(NC(=O)C(C)(C)C)(C(F)(F)F)C(=O)N2 (configuration not stated) | 105% (inactive) | 98.7% (inactive) | 90.3% (inactive) | 9.01% (inactive) | 81.3 | 90.3 | -6.62% (inactive) | -1.82% (inactive) |
| CC(O)Cn1cnc2c1c(=O)n(C)c(=O)n2C (configuration not stated) | 107% (inactive) | 106% (inactive) | 95.8% (inactive) | -0.25% (inactive) | 96.1 | 95.8 | -1.04% (inactive) | 0.17% (inactive) |
| O=C(CN1C(=O)c2cccc3cccc1c23)Nc1ccccc1C(=O)NCc1ccco1 | 89% (inactive) | 108% (inactive) | 78.9% (inactive) | -2.93% (inactive) | 81.8 | 78.9 | -1.49% (inactive) | -8.67% (inactive) |
| Cc1ccc(S(=O)(=O)N2CCN(C(=O)CSc3nc4ccccc4c(=O)[nH]3)CC2)c(C)c1 | 99% (inactive) | 77.4% (inactive) | 85.1% (inactive) | 16.8% (inactive) | 68.2 | 85.1 | -6.53% (inactive) | -3.64% (inactive) |
